In ChEMBL document CHEMBL1127386, “Nitrogen-in-the-ring pyranoses and furanoses: structural basis of inhibition of mammalian glycosidases” (J Med Chem, 1994):
pIC50, pKi: −log10 of the molar value.

Columns and labels:
Beta-galactosidase [1] = target: T1, Beta-galactosidase (Rattus norvegicus, UniProt D3ZUM4); assay: Concentration that causes 50% inhibition of mammalian lysosomal beta-galactosidase was determined in rat liver; NI is less than 50 % inhibition at 1000 uM
T1 sequence (D3ZUM4 whole entry): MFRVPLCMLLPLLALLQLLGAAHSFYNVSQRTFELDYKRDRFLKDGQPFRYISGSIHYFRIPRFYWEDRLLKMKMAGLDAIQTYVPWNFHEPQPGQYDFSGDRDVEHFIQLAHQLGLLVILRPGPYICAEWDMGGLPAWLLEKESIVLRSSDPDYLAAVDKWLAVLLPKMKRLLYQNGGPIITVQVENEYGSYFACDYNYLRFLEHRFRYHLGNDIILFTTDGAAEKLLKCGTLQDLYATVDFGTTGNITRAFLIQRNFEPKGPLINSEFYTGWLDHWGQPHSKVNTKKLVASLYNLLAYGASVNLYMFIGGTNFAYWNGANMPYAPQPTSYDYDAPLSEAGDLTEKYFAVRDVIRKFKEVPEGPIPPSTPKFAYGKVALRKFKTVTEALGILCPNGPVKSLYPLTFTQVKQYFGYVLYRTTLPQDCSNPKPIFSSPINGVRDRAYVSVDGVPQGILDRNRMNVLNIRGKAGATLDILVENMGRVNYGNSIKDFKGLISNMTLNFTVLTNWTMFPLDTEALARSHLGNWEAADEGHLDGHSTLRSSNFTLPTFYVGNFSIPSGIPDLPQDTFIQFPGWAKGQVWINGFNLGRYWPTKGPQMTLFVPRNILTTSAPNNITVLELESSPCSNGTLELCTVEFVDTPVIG

Beta-galactosidase [2] = target: T1, Beta-galactosidase; assay: Concentration that causes 50% inhibition of mammalian epididymal beta-galactosidase was determined in rat epididymis NI is less than 50 % inhibition at 1000 uM; type: tissue-based
[3] = Concentration that causes 50% inhibition of mammalian alpha-glucosidase (endoplasmic reticulum glucosidase II) was determined in rat liver; NI is less than 50 % inhibition at 1000 uM
Beta-galactosidase [4] = target: T2, Beta-galactosidase (Bos taurus, UniProt Q58D55); assay: Concentration that causes 50% inhibition of mammalian lysosomal beta-galactosidase was determined in bovine liver; NI is less than 50 % inhibition at 1000 uM
T2 sequence (Q58D55 whole entry): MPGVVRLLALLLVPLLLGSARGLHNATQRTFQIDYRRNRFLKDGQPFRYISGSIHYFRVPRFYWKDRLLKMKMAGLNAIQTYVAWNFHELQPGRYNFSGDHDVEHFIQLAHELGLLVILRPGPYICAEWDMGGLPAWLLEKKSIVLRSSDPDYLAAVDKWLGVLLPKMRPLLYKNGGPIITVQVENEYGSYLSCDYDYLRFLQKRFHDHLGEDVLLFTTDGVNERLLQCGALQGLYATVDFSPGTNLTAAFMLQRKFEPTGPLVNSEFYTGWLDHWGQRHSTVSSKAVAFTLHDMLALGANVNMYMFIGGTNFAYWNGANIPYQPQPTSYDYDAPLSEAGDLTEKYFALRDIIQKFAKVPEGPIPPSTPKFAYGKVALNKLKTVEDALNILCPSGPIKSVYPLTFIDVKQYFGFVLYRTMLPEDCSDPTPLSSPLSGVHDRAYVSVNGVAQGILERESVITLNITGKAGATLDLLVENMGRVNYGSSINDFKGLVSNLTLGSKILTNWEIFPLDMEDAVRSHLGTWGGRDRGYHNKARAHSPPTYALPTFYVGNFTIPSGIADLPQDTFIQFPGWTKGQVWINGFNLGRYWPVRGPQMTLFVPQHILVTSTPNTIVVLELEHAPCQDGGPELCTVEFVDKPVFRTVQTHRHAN

Trehalase [5] = target: T3, Trehalase (Rattus norvegicus, UniProt O70282); assay: Concentration that causes 50% inhibition of mammalian trehalase was determined in rat intestine; NI is less than 50 % inhibition at 1000 uM
T3 sequence (O70282 whole entry): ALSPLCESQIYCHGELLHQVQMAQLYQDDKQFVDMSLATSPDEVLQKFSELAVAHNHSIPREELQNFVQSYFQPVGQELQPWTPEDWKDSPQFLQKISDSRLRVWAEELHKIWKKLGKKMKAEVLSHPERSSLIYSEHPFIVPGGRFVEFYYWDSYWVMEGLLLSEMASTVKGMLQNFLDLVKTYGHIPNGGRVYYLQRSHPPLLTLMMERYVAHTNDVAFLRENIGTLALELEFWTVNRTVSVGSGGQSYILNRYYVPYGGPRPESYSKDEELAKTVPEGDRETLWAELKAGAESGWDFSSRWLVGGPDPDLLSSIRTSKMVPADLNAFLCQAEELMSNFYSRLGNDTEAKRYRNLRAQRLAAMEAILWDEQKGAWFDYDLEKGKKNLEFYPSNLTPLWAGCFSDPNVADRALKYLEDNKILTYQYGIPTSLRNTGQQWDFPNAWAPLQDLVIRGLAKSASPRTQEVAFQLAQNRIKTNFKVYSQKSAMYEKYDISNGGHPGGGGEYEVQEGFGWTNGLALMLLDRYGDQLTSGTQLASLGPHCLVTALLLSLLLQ

Beta-galactosidase [6] = target: T2, Beta-galactosidase; assay: Concentration that causes 50% inhibition of mammalian cytosolic beta-galactosidase was determined in bovine liver; NI is less than 50 % inhibition at 1000 uM
Beta-galactosidase [7] = target: T1, Beta-galactosidase; assay: Concentration that causes 50% inhibition of mammalian lactase beta-galactosidase was determined in rat intestine; NI is less than 50 % inhibition at 1000 uM
[8] = target: Lysosomal alpha-glucosidase (Rattus norvegicus, UniProt Q6P7A9); assay: Concentration that causes 50% inhibition of mammalian alpha-glucosidase (lysosomal) was determined in rat liver; NI is less than 50 % inhibition at 1000 uM
Beta-galactosidase [9] = target: T1, Beta-galactosidase; assay: Concentration that causes 50% inhibition of mammalian epididymal beta-galactosidase was determined in rat epididymis; NI is less than 50 % inhibition at 1000 uM; type: tissue-based
[10] = Concentration that causes 50% inhibition of mammalian alpha-glucosidase (endoplasmic reticulum glucosidase II) was determined in rat liver NI is less than 50 % inhibition at 1000 uM; type: tissue-based
Trehalase [11] = target: T3, Trehalase; assay: Concentration that causes 50% inhibition of mammalian trehalase was determined in rat intestine; NI is less than 50 % inhibition at 1000 micro M
Alpha-glucosidase [12] = target: T4, Alpha-glucosidase (Bos taurus, UniProt Q9MYM4); assay: Inhibition of mammalian alpha-glucosidase (lysosomal) was determined in bovine liver; NI is less than 50 % inhibition at 1000 uM
[13] = target: Lactase/phlorizin hydrolase (Rattus norvegicus, UniProt Q02401); assay: Tested for competitive inhibition of rat intestinal lactase
Summary of the method: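 Brush border membranes from rat small intestine, assayed at pH 5.8 with lactose as substrate. Released D-glucose was measured colorimetrically by the D-glucose oxidase–peroxidase method. Ki and inhibition mode were determined.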

Beta-galactosidase [14] = target: T1, Beta-galactosidase; assay: Concentration that causes 50% inhibition of mammalian lysosomal beta-galactosidase was determined in rat liverNI is less than 50 % inhibition at 1000 uM
Trehalase [15] = target: T3, Trehalase; assay: Concentration that causes 50% inhibition of mammalian trehalase was determined in rat intestine
Beta-galactosidase [16] = target: T2, Beta-galactosidase; assay: Concentration that causes 50% inhibition of mammalian lysosomal beta-galactosidase was determined in bovine liver NI is less than 50 % inhibition at 1000 uM; type: tissue-based
Beta-galactosidase [17] = target: T2, Beta-galactosidase; assay: Concentration that causes 50% inhibition of mammalian cytosolic beta-galactosidase was determined in bovine liver NI is less than 50 % inhibition at 1000 uM; type: tissue-based
Beta-galactosidase [18] = target: T1, Beta-galactosidase; assay: Concentration that causes 50% inhibition of mammalian beta-galactosidase was determined in rat intestine; NI is less than 50 % inhibition at 1000 uM
Beta-galactosidase [19] = target: T1, Beta-galactosidase; assay: Concentration that causes 50% inhibition of mammalian beta-galactosidase was determined in rat epididymis; NI is less than 50 % inhibition at 1000 uM; type: tissue-based
Alpha-glucosidase [20] = target: T4, Alpha-glucosidase; assay: Inhibition of mammalian alpha-glucosidase (lysosomal) was determined in bovine liver; type: tissue-based
[21] = Concentration that causes 50% inhibition of mammalian alpha-glucosidase (endoplasmic reticulum glucosidase II) was determined in rat liver; type: tissue-based

Sequence of Lysosomal alpha-glucosidase (Q6P7A9 whole entry): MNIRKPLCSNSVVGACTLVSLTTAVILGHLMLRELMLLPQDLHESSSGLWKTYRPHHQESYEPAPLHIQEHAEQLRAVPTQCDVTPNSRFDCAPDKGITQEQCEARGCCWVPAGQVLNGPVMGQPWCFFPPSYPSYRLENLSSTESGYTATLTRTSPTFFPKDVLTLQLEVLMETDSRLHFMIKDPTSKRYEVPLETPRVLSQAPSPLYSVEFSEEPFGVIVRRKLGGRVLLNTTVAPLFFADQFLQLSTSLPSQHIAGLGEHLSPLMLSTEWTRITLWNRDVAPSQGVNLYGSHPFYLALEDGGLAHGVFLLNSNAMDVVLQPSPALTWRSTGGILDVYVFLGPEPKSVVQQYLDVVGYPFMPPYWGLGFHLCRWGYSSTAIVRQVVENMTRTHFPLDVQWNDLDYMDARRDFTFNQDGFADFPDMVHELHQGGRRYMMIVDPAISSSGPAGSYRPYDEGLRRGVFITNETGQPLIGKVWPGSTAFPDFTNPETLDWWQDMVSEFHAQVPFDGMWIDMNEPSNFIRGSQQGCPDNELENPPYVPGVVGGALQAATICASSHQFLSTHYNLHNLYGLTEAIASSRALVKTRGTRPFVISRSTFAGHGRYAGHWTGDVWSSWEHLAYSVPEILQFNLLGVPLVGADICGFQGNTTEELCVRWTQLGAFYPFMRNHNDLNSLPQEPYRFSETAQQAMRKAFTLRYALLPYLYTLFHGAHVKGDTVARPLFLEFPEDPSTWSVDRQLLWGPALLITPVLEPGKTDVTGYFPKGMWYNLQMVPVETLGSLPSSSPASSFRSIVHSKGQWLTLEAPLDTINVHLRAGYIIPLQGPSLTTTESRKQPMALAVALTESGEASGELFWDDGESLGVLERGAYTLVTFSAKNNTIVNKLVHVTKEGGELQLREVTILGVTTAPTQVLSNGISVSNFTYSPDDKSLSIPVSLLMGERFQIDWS
T4 sequence (Q9MYM4 whole entry): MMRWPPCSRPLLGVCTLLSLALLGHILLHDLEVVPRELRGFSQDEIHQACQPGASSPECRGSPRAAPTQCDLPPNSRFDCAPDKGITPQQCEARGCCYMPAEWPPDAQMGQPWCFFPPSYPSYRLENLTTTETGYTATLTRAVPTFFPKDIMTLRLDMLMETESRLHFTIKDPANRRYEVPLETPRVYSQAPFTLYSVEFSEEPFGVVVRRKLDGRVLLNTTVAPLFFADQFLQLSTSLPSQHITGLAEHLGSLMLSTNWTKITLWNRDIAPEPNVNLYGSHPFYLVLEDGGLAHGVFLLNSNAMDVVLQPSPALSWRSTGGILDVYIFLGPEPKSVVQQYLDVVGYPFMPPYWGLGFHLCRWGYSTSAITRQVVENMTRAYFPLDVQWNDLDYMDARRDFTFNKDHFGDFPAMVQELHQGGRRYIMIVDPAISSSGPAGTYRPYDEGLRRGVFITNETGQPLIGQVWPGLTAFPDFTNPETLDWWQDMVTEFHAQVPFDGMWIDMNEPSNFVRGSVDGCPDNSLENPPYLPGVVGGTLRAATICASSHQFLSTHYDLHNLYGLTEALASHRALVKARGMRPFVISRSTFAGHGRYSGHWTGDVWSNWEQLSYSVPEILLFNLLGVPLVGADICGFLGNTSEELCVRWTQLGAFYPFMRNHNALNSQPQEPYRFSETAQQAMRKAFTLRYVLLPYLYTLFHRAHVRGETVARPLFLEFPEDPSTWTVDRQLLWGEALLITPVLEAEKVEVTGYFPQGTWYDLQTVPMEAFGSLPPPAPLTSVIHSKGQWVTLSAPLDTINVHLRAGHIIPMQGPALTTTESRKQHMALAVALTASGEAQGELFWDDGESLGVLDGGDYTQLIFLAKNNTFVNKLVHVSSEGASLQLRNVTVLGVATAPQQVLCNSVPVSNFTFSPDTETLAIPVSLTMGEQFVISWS
Sequence of Lactase/phlorizin hydrolase (Q02401 868-1928 limits assumed): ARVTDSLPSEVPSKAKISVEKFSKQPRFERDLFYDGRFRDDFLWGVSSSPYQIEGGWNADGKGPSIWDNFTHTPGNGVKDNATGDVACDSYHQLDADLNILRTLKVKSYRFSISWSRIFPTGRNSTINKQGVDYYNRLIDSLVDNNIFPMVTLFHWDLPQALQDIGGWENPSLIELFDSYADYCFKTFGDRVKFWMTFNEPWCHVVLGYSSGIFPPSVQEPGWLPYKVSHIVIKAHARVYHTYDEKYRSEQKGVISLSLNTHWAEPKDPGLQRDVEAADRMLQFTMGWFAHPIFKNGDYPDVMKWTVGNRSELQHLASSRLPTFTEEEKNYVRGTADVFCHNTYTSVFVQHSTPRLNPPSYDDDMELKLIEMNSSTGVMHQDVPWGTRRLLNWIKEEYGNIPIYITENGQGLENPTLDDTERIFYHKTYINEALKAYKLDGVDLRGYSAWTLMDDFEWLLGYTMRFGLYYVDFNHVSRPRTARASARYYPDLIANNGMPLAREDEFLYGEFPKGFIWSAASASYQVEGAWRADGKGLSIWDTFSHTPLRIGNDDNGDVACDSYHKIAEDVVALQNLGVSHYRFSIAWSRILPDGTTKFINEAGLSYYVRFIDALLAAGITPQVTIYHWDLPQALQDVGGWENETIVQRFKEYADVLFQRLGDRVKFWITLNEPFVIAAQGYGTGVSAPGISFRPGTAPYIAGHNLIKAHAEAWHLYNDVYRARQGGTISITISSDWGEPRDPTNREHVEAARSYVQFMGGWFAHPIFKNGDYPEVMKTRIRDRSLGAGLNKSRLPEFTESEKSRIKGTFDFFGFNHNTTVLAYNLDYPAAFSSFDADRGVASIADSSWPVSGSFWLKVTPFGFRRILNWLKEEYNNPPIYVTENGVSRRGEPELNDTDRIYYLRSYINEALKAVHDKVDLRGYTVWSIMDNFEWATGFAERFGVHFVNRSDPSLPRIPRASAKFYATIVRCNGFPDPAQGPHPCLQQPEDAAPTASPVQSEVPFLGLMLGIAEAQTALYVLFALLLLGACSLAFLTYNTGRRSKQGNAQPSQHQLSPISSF

IC50 (Beta-galactosidase [1]) | IC50 [3] | IC50 (Beta-galactosidase [4]) | IC50 (Trehalase [5]) | IC50 [8] | IC50 (Beta-galactosidase [9]) | further results | SMILES
No inhibition | No inhibition | No inhibition | No inhibition | No inhibition |  | IC50 (Beta-galactosidase [2]): No inhibition; IC50 (Beta-galactosidase [6]): No inhibition; IC50 (Beta-galactosidase [7]): No inhibition | OC[C@H]1NCC[C@@H](O)[C@H]1O
No inhibition | No inhibition | No inhibition |  |  | No inhibition |  | OC[C@H]1N[C@H](CO)[C@@H](O)[C@@H]1O
No inhibition |  | No inhibition |  | No inhibition | No inhibition | IC50 [10]: No inhibition; IC50 (Trehalase [11]): No inhibition; IC50 (Alpha-glucosidase [12]): No inhibition; pKi [13]: 5.72 | OC[C@H]1NCC[C@H](O)[C@@H]1O
 |  |  |  |  |  | IC50 (Beta-galactosidase [2]): No inhibition; IC50 (Beta-galactosidase [14]): No inhibition; pIC50 (Trehalase [15]): 4.38; IC50 (Beta-galactosidase [16]): No inhibition; IC50 (Beta-galactosidase [17]): No inhibition | OC[C@H]1NC[C@H](O)[C@@H](O)[C@@H]1O (stereo in doubt; 1) [DUVOGLUSTAT]
 |  |  |  |  |  | IC50 [10]: No inhibition; IC50 (Beta-galactosidase [18]): No inhibition; IC50 (Beta-galactosidase [19]): No inhibition | OC[C@H]1NC[C@H](O)[C@@H](O)[C@@H]1O (stereo in doubt; 2) [DUVOGLUSTAT]
 |  |  |  |  |  | IC50 (Beta-galactosidase [6]): No inhibition | OC[C@H]1NC[C@H](O)[C@@H](O)[C@@H]1O (stereo in doubt; 4) [DUVOGLUSTAT]
No inhibition | No inhibition | No inhibition | No inhibition | No inhibition | No inhibition | IC50 (Alpha-glucosidase [12]): No inhibition | OC[C@H]1NC[C@H](O)[C@@H](O)[C@@H]1O [DUVOGLUSTAT]
No inhibition |  | No inhibition | No inhibition | No inhibition | No inhibition | pIC50 (Alpha-glucosidase [20]): 3.28; pIC50 [21]: 3.08 | OC[C@H]1NCC[C@@H](O)[C@@H]1O [FAGOMINE]
